Measured values taken from ChEMBL document CHEMBL1139868, “Synthesis, DNA binding, and Leishmania topoisomerase inhibition activities of a novel series of anthra[1,2-d]imidazole-6,11-dione derivatives” (J Med Chem, 2007).

Tests used:
[1] = tested on: DNA; experiment: Binding affinity to calf thymus double stranded DNA; format: nucleic-acid assay; settings: Bos taurus
In short: (§1)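 UV-vis absorption titration: increasing concentrations of dsDNA (calf thymus DNA, poly[d(A-T)]2 or poly[d(G-C)]2) added to ligand in buffer. Hypochromicity and red-shift of the long-wavelength absorption band were followed. Binding constants were obtained by the half-reciprocal plot method.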

[2] = target: T1, DNA topoisomerase I (Leishmania donovani donovani) (UniProt Q9NJG8); experiment: Inhibition of Leishmania donovani topoisomerase 1-induced relaxation activity assessed as recovery of supercoiled DNA at 10 uM
T1 sequence (whole entry): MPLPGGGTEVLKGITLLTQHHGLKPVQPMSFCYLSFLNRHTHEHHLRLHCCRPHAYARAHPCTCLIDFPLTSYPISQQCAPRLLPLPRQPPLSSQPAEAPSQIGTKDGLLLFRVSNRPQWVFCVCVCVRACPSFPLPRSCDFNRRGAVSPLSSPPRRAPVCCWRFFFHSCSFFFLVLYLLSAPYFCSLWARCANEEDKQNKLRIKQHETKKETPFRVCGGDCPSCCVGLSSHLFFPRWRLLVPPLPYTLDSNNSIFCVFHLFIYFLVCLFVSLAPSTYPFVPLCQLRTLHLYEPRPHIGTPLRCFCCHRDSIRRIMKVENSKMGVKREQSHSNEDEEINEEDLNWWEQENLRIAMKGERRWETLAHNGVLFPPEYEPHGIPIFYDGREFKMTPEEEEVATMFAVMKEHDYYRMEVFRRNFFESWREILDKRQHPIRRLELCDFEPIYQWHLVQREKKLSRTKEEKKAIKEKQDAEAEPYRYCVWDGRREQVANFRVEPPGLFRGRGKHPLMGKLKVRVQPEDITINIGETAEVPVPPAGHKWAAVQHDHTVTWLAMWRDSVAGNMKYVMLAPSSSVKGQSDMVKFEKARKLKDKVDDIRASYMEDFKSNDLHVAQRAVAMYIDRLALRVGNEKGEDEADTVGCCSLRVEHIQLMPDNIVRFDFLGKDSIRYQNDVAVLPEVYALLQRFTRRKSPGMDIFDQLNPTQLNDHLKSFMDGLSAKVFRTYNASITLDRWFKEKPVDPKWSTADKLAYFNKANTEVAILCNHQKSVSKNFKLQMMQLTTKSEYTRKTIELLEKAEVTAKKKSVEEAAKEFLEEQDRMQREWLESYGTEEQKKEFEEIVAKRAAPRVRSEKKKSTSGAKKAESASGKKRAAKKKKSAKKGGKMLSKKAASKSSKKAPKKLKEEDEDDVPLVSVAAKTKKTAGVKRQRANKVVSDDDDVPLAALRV

[3] = Binding affinity to double stranded poly[d[A-T)]2 DNA; settings: Homo sapiens; in short: as §1
[4] = Binding affinity to double stranded poly[d[G-C)]2 DNA; settings: Homo sapiens; in short: as §1
[5] = target: T1, DNA topoisomerase I (Leishmania donovani donovani); experiment: Inhibition of Leishmania donovani topoisomerase 1-induced relaxation activity assessed as recovery of supercoiled DNA at 20 uM
[6] = target: T1, DNA topoisomerase I (Leishmania donovani donovani); experiment: Inhibition of Leishmania donovani topoisomerase 1-induced relaxation activity assessed as recovery of supercoiled DNA at 50 uM

SMILES	Ka [1]	inhibition [2]	Ka [3]	Ka [4]	inhibition [5]	inhibition [6]
O=C1c2ccccc2C(=O)c2c1ccc1nc(-c3ccc(OCCCn4ccnc4)cc3)[nH]c21	1.1 10^5/M	62%	1.8 10^5/M	0.6 10^5/M	77%	91%
CN1CCN(CCCOc2ccc(-c3nc4ccc5c(c4[nH]3)C(=O)c3ccccc3C5=O)cc2)CC1	1 10^5/M	–	2.8 10^5/M	1.9 10^5/M	–	10%
O=C1c2ccccc2C(=O)c2c1ccc1nc(-c3cccnc3)[nH]c21	–	9%	–	–	15%	80%
CCN(CC)CCCOc1ccc(-c2nc3ccc4c(c3[nH]2)C(=O)c2ccccc2C4=O)cc1	1.9 10^5/M	–	3.2 10^5/M	2.3 10^5/M	2%	10%
O=C1c2ccccc2C(=O)c2c1ccc1nc(-c3ccccn3)[nH]c21	–	9%	–	–	20%	75%
CN(C)CCCOc1ccc(-c2nc3ccc4c(c3[nH]2)C(=O)c2ccccc2C4=O)cc1	2.1 10^5/M	–	4.1 10^5/M	3 10^5/M	–	5%
CC[C@@]1(O)C(=O)OCc2c1cc1n(c2=O)Cc2cc3ccccc3nc2-1	–	39%	–	–	55%	65%
O=C1c2ccccc2C(=O)c2c1ccc1nc(-c3ccc(OCCCn4cnnn4)cc3)[nH]c21	0.5 10^5/M	80%	0.5 10^5/M	0.3 10^5/M	92%	95%
O=C1c2ccccc2C(=O)c2c1ccc1nc(-c3ccc(OCCCN4CCN(CCO)CC4)cc3)[nH]c21	1.9 10^5/M	–	3 10^5/M	2.2 10^5/M	–	5%
O=C1c2ccccc2C(=O)c2c1ccc1nc(-c3ccc(OCCCN4CCOCC4)cc3)[nH]c21	0.6 10^5/M	46%	1.1 10^5/M	0.5 10^5/M	77%	92%
